Source: PubChem (The Scripps Research Institute Molecular Screening Center)
Shown are actives, neighbours in structure and some others; about 2.3% of the full set was active somewhere.
Tb MetRS inh: T. brucei MetRS inhibitors, primary screen, biochemical, luminescence; inhibition, % at 11.9 µM; AID 624268, 2012; methionyl-tRNA synthetase (Trypanosoma brucei brucei); 360,000 tested, 0.4% active; purified T. brucei MetRS, ATP depletion, Kinase-Glo luminescence;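 active = inhibition above a per-plate cutoff of the control wells' mean inhibition plus 3 SD, cut at about 5.5% in these data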;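 note: 0% = DMSO wells median and 100% = median of wells with control inhibitor compound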
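System: purified T. brucei MetRS enzyme / Detection: Kinase-Glo luciferase luminescence reporting remaining unconsumed ATP / Medium: HEPES buffer with MgCl2, KCl, DTT, spermine, BSA, pyrophosphatase / Replication: singlicate, one well per compound / Evaluation: percent inhibition relative to median high and low control wells / Schedule: 2 h aminoacylation at 25 °C after 15 min preincubation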
ADAM10 inh: human ADAM10 inhibitors, primary screen, biochemical, QFRET, HTS; Disintegrin and metalloproteinase domain-containing protein 10 (Homo sapiens), O14672; recombinant ADAM10, EDANS/DABCYL FRET peptide cleavage, 3 h; inhibition, % at 7 µM; 370,000 tested, 0.62% active;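 active = inhibition above a per-campaign cutoff equal to the mean of compounds falling between control-based bounds plus 3 SD, cut at about 20% in these data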;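 note: 0% = DMSO wells while the 100% control is not disclosed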
ADAM17 inh: ADAM17 inhibitors, primary screen, biochemical, QFRET | recombinant ADAM17, EDANS/DABCYL FRET peptide cleavage | AID 720648, 2013 | inhibition, % at 6.95 µM | Disintegrin and metalloproteinase domain-containing protein 17 (Homo sapiens), P78536 | 370,000 tested, 0.83% active;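 active = inhibition above the mean of compounds lying between control limits plus 3 SD, set per campaign, cut at about 8.5% in these data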;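 note: 0% = DMSO-only wells as the low control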
PLCg1 inh: PLC-gamma1 enzyme inhibitors, primary screen, biochemical, fluorescence, purified enzyme. fluorogenic substrate. inhibition, % at 12.2 µM. 370,000 tested, 0.84% active. 1-phosphatidylinositol 4,5-bisphosphate phosphodiesterase gamma-1 (Homo sapiens), P19174; in the data active = inhibition above about 9.5%
PLC-beta3 inh: human PLC-beta3 inhibitors, primary screen, biochemical, fluorescence | 1-phosphatidylinositol 4,5-bisphosphate phosphodiesterase beta-3 (Homo sapiens), Q01970 | 370,000 tested, 0.18% active | inhibition, % at 12.2 µM | Purified PLC-beta3, fluorogenic substrate; in the data active = inhibition above about 11%;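 note: 0% = median of compound wells on plate and 100% = full blocker control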
ADAM10 confirm: human ADAM10 inhibitors, confirmation, biochemical, QFRET, triplicate; shares compounds with ADAM10 inh; ADAM10 QFRET peptide cleavage, EDANS fluorescence; inhibition, % at 6.95 µM; 2,100 tested, 1% active;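 active = inhibition above about 20% chosen separately for each screening run, limit read from the data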;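 note: 0% = DMSO wells and 100% = marimastat wells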
ADAM17 counter: ADAM17 inhibitors, counter-screen for ADAM10 exosite inhibitor project, biochemical, QFRET, high throughput. shares compounds with ADAM10 inh. ADAM17 QFRET peptide cleavage, EDANS fluorescence. inhibition, % at 6.95 µM. 2,100 tested, 0.5% active. AID 743214, 2013;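 active = mean triplicate inhibition above the solvent-only control wells' mean plus 3 SD, cut at about 12% in these data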;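 note: 0% = DMSO wells and 100% = marimastat wells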
ADAM10 counter: ADAM10 inhibitors, counter-screen for ADAM17 exosite inhibitor project, biochemical, FRET, human ADAM10; shares compounds with ADAM17 inh; AID 743256, 2014; recombinant ADAM10, EDANS/DABCYL FRET peptide cleavage, 3 h; inhibition, % at 6.95 µM; 2,900 tested, 47% active;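 active = mean inhibition over the triplicate runs exceeds the activity threshold set in the earlier primary screen, cut at about 20% in these data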;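 note: 0% = DMSO wells and 100% = marimastat wells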
ADAM17 confirm: ADAM17 inhibitors, hit retest, confirmation, biochemical, QFRET peptide cleavage; shares compounds with ADAM17 inh; recombinant ADAM17, EDANS/DABCYL QFRET peptide cleavage; inhibition, % at 6.95 µM; 2,900 tested, 65% active;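 active = mean inhibition across replicates above the hit cutoff set in the primary screen, cut at about 8.5% in these data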;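 note: 0% = DMSO wells and 100% = marimastat wells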
Active calls of the source: *; i = inactive; / = no result shown.

SMILES | Tb MetRS inh | ADAM10 inh | ADAM17 inh | PLCg1 inh | PLC-beta3 inh | ADAM10 confirm | ADAM17 counter | ADAM10 counter | ADAM17 confirm
O=C(COC(=O)c1cccs1)Nc1cccc(S(=O)(=O)N2CCOCC2)c1 | 1 | -2 | 0 | 0 | 2 | / | / | / | /
CCC(C)[C@H]1CNC(=O)C(=O)N1CCc1cccc2ccccc12 (some centres not stated) | 0 | -5 | -5 | 3 | -1 | / | / | / | /
N#CC1(NC(=O)CN2C(=O)NC3(CCCCCC3)C2=O)CCCCC1 | 0 | -8 | -4 | 3 | -2 | / | / | / | /
Oc1ccc(C[C@H]2CNC(=S)N2C[C@H]2CCCN2C[C@H](Cc2ccccc2)N2C[C@H](Cc3ccc(O)cc3)N(CCc3ccccc3)C2=S)cc1 | 0 | 28* | 7 | 4 | 5 | 12 | 4 | / | /
Cc1ccc(S(=O)(=O)Nc2ccc(C(OC(=O)c3ccccc3[N+](=O)[O-])(C(F)(F)F)C(F)(F)F)cc2)cc1 | 0 | 22* | 10* | 3 | 8 | 4 | 2 | 47* | 27*
O=C(Nc1cccc(C(=O)O)c1)/C(=C\C=C\c1ccccc1)NC(=O)c1ccccc1 | 0 | 6 | -1 | -4 | -1 | / | / | / | /
CCOC(=O)[C@@]12CN(C(=O)OC(C)(C)C)CC=C1N(Cc1ccc(OC)cc1)C(=O)[C@H]2CC(=O)NCCCCc1ccccc1 | / | 22* | 8.7* | 1 | 3 | 6 | 2 | 19 | 10*
O=C(CCN1C(=O)/C(=C\c2ccc(F)cc2)SC1=S)Nc1ccc(O)cc1 | 0 | -2 | -1 | -3 | -11 | / | / | / | /
Cn1nc(-c2ccccc2)c2ncc(C(F)(F)F)cc21 | -1 | / | / | / | / | / | / | / | /
COc1cc(-c2nnc(COc3ccc4ccccc4c3)o2)cc(OC)c1OC | 0 | 21* | 10* | 4 | 0 | 8 | 3 | 22* | 15*
CCOC(=O)[C@]12CCCCC/C=C\1N(Cc1ccc(OC)cc1)C(=O)[C@H]2CC(=O)NCc1cccc(C(F)(F)F)c1 | / | 21* | 11* | 1 | 3 | 10 | 3 | 34* | 14*
CC1(Cc2c(Cl)cccc2Cl)C(=O)Nc2cc(-c3ccccc3Cl)ccc21 (configuration not stated) | 0 | -9 | 1 | 1 | -2 | / | / | / | /
N#CC1=C(N)NC(SCC(=O)Nc2ccc(Br)cc2)=C(C#N)C12CCCCC2 | 4 | 22* | 11* | 4 | 2 | 3 | 2 | 30* | 20*
O=C(Nc1ccccc1)OCCOc1ccc(Cl)cc1Cl | 0 | 32* | 12* | 6 | 7 | 5 | 2 | 28* | 15*
COc1ccccc1-c1csc(C(O)c2ccccc2)n1 (configuration not stated) | 1 | -3 | 3 | 4 | 0 | / | / | / | /
Cc1nn(CC(=O)Nc2c(F)c(F)cc(F)c2F)c(=O)c2cccn12 | 0 | -5 | -4 | -2 | -11 | / | / | / | /
COc1ccc(N=Nc2nc(-c3ccccc3)c(-c3ccccc3)[nH]2)cc1 | -1 | 24* | 9.2* | 0 | 3 | 9 | 3 | 32* | 15*
Cc1ccc([C@H]2C[C@H](n3cc(COC(=O)c4ccccc4)nn3)[C@@H](O)CN2Cc2cccs2)cc1 | -1 | 24* | 12* | 1 | -3 | 6 | 2 | 12 | 9.2*
Cc1noc(C)c1COc1ccc(C(=O)OCC(=O)Nc2ccc3ccccc3c2)cc1 | 0 | 20* | 8.8* | -3 | -6 | 9 | 3 | 33* | 19*
O=c1[nH]c(COc2ccccc2)nc2ccccc12 | -1 | -3 | 3 | -1 | -2 | / | / | / | /
C[C@@H]1CN([C@@H](C)CO)C(=O)Cc2cc(NC(=O)Nc3ccc(C(F)(F)F)cc3)ccc2O[C@@H]1CN(C)S(=O)(=O)c1ccc(Cl)cc1 | 0 | 35* | 15* | 2 | 5 | 9 | 3 | 51* | 27*
COC(=O)c1cc(C(=O)Nc2ccc(S(N)(=O)=O)cc2)cc([N+](=O)[O-])c1 | 0 | 2 | -1 | 0 | -2 | / | / | / | /
COc1ccc(S[C@]2(C(=O)N3CCCC3)CC(=O)N(c3ccsc3)[C@@H]2c2ccc(OC)cc2)cc1 | / | 7 | 6 | 3 | 4 | / | / | / | /
Cc1ccc2nc(NC(=O)CN(C)S(=O)(=O)c3ccc(Br)s3)sc2c1 | 0 | 24* | 10* | 4 | -2 | 7 | 2 | 25* | 15*
O=C(CSC1CC(=O)N(CC(c2ccccc2)c2ccccc2)C1=O)Nc1ccc(Cl)cc1 (configuration not stated) | -1 | 25* | 16* | 2 | 0 | 9 | 3 | 32* | 20*
C[C@@H]1CN([C@@H](C)CO)C(=O)CCCn2nncc2CO[C@H]1CN(C)C(=O)Nc1cccc(Oc2ccccn2)c1 | -1 | -6 | 3 | 2 | 5 | / | / | / | /
COCCCN1C(=O)C(CC(=O)NCCN2CCOCC2)CC(C(=O)N(C(C)C)C(C)C)=C1C (configuration not stated) | 0 | 4 | 2 | 3 | -1 | / | / | / | /
COc1cccc(C2=NNC(=NCc3ccccc3)SC2)c1 | 0 | 4 | -1 | -3 | -10 | / | / | / | /
